Converted amounts (≈) assume the structure as drawn. The source made the active and inactive calls. The rule behind the calls is not given here. Bounds are passed on as bounds.

In one assay the test system is Human alphaherpesvirus 1. Briefly: Antiviral activity against HSV1 in african green monkey Vero cells assessed as virus-induced cytopathic effect after 3 days by MTT assay. Format: functional, organism-based. Particulars: Human alphaherpesvirus 1, Vero, 72 h. The procedure, abridged: (§1)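 Vero cells seeded at 3 × 10³/well and grown 3-4 days to a confluent monolayer, washed, then infected with virus diluted in DME plus 2% FBS at a dose equal to 50% cell culture inhibitory dose (CCID50) for 60 min at 37 °C. Inoculum removed; medium with graded sample concentrations (below 300 µg/mL) added in duplicate; 3 days at 37 °C, 5% CO2. MTT read-out; EC50 = concentration inhibiting virus-induced CPE by 50%.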
(Damage to the host cells serves as the signal in cytopathic effect assays.)

A further assay has as its system Human alphaherpesvirus 2. Briefly: Antiviral activity against HSV2 in african green monkey Vero cells assessed as virus-induced cytopathic effect after 3 days by MTT assay. Particulars: for EC50: Human alphaherpesvirus 2, Vero, 72 h. Format: functional, organism-based. The procedure, abridged:
as §1

Broadly, the EC50 is the concentration giving half of the maximal effect. Take `C=C(C)[C@H](CCC(C)(C)O)Cc1c(O)cc(OC)c2c1O[C@H](c1ccc(O)cc1O)[C@H](O)C2=O` [KUSHENOL K]: the EC50 is over 300 µg/mL in the assay on Human alphaherpesvirus 1 and 147 µg/mL (≈ 311 µM) with Human alphaherpesvirus 2.
Turning to `OC[C@H]1O[C@@H](Oc2ccc3c(c2)OC[C@H]2c4cc5c(cc4O[C@@H]32)OCO5)[C@H](O)[C@@H](O)[C@@H]1O` [TRIFOLIRHIZIN], in the assay with Human alphaherpesvirus 1, the EC50 is over 300 µg/mL. Further, in the assay with Human alphaherpesvirus 2, the result was inactive.
With `C=C(C)[C@H](CCC(C)(C)O)Cc1c(O)cc(OC)c2c1O[C@H](c1ccc(O)cc1O)CC2=O` [KURARINOL], the concentration for a half-maximal effect (EC50) in the assay on Human alphaherpesvirus 1 was 60 µg/mL (≈ 131 µM); with Human alphaherpesvirus 2 it was 44 µg/mL (≈ 96.4 µM).
As for `COc1cc(O)c(CC=C(C)C)c2oc(-c3ccc(O)cc3)c(O)c(=O)c12` [SOPHOFLAVESCENOL], the EC50 in the assay with Human alphaherpesvirus 1 was over 300 µg/mL. In addition, in the assay on Human alphaherpesvirus 2, the result was inactive.
Take `C=C(C)[C@H](CCC(C)(C)O)Cc1c(O)cc(OC)c2c1O[C@H](c1ccc(O)cc1O)[C@@H](O)C2=O` [KUSHENOL H]: the EC50 in the assay on Human alphaherpesvirus 1 is over 300 µg/mL; in the assay on Human alphaherpesvirus 2, 162 µg/mL (≈ 343 µM).
Regarding `C=C(C)[C@H](CC=C(C)C)Cc1c(O)cc(OC)c(C(=O)/C=C/c2ccc(O)cc2O)c1O` [KURAIDIN], in the assay with Human alphaherpesvirus 1, the EC50 is over 300 µg/mL. In addition, the outcome in the assay with Human alphaherpesvirus 2 was inactive.
